We go through five compounds from ChEMBL document CHEMBL1926657, “Novel bioactive metabolites of dipyrone (metamizol)” (Bioorg Med Chem, 2012).

The source made the active and inactive calls. The rule behind the calls is not given here. Where only a bound is given, the exact number is not on record here.

In general, inhibition refers to the share of the control response that was lost under treatment. Broadly, the Ki is a dissociation constant, usually derived from enzyme kinetics or from competition with a known ligand. One may read the EC50 as the concentration needed to bring the measured effect to its halfway point. A low value points to greater potency. One may read the IC50 as the concentration needed to halve the response being measured.

For data set [1], the target named is T1, Transient receptor potential cation channel subfamily V member 1 (Homo sapiens, UniProt Q8NER1). The experiment in a line: Inhibition of TRPV1.
T1 sequence (Q8NER1 whole entry): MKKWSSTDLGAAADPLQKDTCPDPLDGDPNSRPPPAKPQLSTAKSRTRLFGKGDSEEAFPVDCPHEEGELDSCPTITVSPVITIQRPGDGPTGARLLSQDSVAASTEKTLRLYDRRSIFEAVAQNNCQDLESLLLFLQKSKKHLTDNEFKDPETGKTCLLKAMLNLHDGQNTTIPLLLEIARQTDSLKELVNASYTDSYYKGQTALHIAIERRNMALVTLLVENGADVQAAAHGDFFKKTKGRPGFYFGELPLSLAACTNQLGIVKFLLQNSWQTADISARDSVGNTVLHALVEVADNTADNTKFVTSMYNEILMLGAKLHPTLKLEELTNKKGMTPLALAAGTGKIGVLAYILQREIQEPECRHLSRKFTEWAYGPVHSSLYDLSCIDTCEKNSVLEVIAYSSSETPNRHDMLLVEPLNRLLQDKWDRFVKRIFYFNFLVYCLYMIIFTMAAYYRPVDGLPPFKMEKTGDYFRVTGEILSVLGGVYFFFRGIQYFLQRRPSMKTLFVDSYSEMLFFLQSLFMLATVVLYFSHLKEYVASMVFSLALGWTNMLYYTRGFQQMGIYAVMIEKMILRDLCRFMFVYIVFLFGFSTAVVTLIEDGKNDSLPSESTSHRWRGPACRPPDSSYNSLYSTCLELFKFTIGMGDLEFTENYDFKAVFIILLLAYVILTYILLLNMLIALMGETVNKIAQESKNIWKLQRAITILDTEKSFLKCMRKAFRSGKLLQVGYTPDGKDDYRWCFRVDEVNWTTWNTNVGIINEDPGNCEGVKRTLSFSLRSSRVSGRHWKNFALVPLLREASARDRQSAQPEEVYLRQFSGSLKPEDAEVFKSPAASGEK
For data set [2], the species on record is Mus musculus. The experiment in a line: Inhibition of COX-mediated PGE2 production in C57BL/6 mouse brain homogenate at 100 nM to 100 uM. The data set is classed as tissue-based. The essentials: (§1)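 Mouse brain homogenate (20 µg) made on ice in 50 mM Tris pH 7.4 with 1 mM phenol and protease inhibitors, then incubated with inhibitor or vehicle. Reaction started with 150 µM arachidonic acid at 37°C, stopped after 5 min by acidifying to pH 2.5 with 1% formic acid. Prostanoids extracted in ethyl acetate/hexane (7:1), and PGE2 or 6-keto-PGF1α quantified by GC-MS/MS.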

Data set [3] addresses Cannabinoid receptor 1 (Homo sapiens, UniProt P21554). In words: Displacement of [3H]CP-55940 from human recombinant CB1 receptor expressed in HEK cells. The data set is classed as cell-based, HEK293.
The target in data set [4] is Cannabinoid receptor 2 (Homo sapiens, UniProt P34972). In words: Displacement of [3H]CP-55940 from human recombinant CB2 receptor expressed in HEK cells. The data set is classed as cell-based, HEK293.
Cannabinoid receptor 2, sequence (P34972 whole entry): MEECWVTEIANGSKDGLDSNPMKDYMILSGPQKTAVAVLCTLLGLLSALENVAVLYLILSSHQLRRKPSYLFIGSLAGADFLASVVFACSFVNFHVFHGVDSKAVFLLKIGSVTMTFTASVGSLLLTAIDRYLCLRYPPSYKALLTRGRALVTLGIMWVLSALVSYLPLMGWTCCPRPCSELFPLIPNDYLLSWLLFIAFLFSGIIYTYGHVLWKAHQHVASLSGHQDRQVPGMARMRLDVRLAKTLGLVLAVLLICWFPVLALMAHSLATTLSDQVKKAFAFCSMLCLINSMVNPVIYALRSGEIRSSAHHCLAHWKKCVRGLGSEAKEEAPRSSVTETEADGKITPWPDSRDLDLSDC
Data set [5] addresses T1, Transient receptor potential cation channel subfamily V member 1. In words: Agonist activity at TRPV1. The data set is classed as functional.
The species named for data set [6] is Mus musculus. The experiment in a line: Inhibition of PGE2 production in LPS-stimulated COX-2 knockout C57BL/6 mouse brain homogenate at 0.4 uM measured after 6 hrs. The data set is classed as functional. An outline of the steps: (§2)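 COX-1−/− or COX-2−/− mice injected i.p. with LPS 50 µg kg−1; brains taken 6 h later and homogenised in Tris pH 7.4/phenol/protease-inhibitor buffer. COX activity measured with inhibitor or vehicle: 150 µM arachidonic acid, 37°C, 5 min, formic acid stop to pH 2.5. PGE2 extracted in ethyl acetate/hexane and measured by GC-MS/MS.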

The species entered for data set [7] is Mus musculus. The experiment in a line: Inhibition of PGE2 production in LPS-stimulated COX-1 knockout C57BL/6 mouse brain homogenate at 0.8 uM measured after 6 hrs. The data set is classed as functional. An outline of the steps: as §2
Data set [8] is filed under the species Mus musculus. In words: Ratio of IC50 for COX-mediated PGE2 production in C57BL/6 mouse brain homogenate measured after 6 hrs in absence of FAAH inhibitor URB532 to IC50 for COX-mediated PGE2 production in C57BL/6 mouse brain homogenate measured after 6 hrs in presence of FAAH inhibitor URB532. The data set is classed as tissue-based.
For data set [9], the species on record is Mus musculus. The experiment in a line: (§3) Inhibition of COX-mediated PGE2 production in C57BL/6 mouse brain homogenate. The data set is classed as tissue-based. An outline of the steps: as §1
The nature of data set [10]: as §3. The data set is classed as tissue-based. The essentials: as §1
The nature of data set [11]: Inhibition of COX-mediated PGE2 production in C57BL/6 mouse brain homogenate measured after 6 hrs in presence of FAAH inhibitor URB532. Type of data set: tissue-based.
Data set [12] is filed under the species Mus musculus. The experiment in a line: (§4) Inhibition of COX-mediated 6-keto-PGF1alpha production in C57BL/6 mouse brain homogenate. The data set is classed as tissue-based. The essentials:
as §1

Data set [13] can be described thus: as §4. The data set is classed as tissue-based. An outline of the steps: as §1
The species named for data set [14] is Mus musculus. The experiment in a line: Inhibition of PGE2 production in LPS-stimulated COX-2 knockout C57BL/6 mouse brain homogenate measured after 6 hrs. Type of data set: functional. The conditions noted are these: C57BL/6, Brain. The essentials:
as §2

For data set [15], the species on record is Mus musculus. The experiment in a line: Inhibition of PGE2 production in LPS-stimulated COX-1 knockout C57BL/6 mouse brain homogenate measured after 6 hrs. The data set is classed as functional. The conditions noted are these: C57BL/6, Brain. An outline of the steps:
as §2

The target of data set [16] is T2, Prostaglandin G/H synthase 2 (Mus musculus, UniProt Q05769).
T2 sequence (Q05769 whole entry): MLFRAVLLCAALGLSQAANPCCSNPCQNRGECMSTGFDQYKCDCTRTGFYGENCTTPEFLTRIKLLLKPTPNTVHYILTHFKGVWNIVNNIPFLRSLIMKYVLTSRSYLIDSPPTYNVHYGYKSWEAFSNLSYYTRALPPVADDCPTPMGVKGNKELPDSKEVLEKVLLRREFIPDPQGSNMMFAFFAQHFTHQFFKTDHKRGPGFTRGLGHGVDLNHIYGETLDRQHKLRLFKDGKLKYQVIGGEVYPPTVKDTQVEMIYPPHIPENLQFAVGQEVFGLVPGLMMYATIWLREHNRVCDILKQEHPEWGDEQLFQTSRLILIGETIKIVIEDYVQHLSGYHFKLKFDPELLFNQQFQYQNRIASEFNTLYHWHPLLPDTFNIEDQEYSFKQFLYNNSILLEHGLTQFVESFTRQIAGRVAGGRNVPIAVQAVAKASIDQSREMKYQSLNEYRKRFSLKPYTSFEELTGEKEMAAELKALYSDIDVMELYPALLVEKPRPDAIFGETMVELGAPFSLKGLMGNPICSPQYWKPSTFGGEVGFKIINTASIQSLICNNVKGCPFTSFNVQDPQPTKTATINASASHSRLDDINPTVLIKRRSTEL
In words: Inhibition of COX-2 in C57BL/6 mouse brain homogenate. The data set is classed as tissue-based. The essentials:
(§5)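 Brain homogenate from C57BL/6 mice was prepared on ice in 50 mM Tris pH 7.4 with 1 mM phenol and protease inhibitors. 20 µg of homogenate was incubated with inhibitor or vehicle. The reaction was started with 150 µM arachidonic acid at 37°C and stopped after 5 min with formic acid to pH 2.5. Prostanoids were extracted with ethyl acetate/hexane 7:1. PGE2 and 6-keto-PGF1α were measured by GC-MS/MS, and IC50 was determined.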

In data set [17] the target is T3, Prostaglandin G/H synthase 1 (Mus musculus, UniProt P22437).
T3 sequence (P22437 whole entry): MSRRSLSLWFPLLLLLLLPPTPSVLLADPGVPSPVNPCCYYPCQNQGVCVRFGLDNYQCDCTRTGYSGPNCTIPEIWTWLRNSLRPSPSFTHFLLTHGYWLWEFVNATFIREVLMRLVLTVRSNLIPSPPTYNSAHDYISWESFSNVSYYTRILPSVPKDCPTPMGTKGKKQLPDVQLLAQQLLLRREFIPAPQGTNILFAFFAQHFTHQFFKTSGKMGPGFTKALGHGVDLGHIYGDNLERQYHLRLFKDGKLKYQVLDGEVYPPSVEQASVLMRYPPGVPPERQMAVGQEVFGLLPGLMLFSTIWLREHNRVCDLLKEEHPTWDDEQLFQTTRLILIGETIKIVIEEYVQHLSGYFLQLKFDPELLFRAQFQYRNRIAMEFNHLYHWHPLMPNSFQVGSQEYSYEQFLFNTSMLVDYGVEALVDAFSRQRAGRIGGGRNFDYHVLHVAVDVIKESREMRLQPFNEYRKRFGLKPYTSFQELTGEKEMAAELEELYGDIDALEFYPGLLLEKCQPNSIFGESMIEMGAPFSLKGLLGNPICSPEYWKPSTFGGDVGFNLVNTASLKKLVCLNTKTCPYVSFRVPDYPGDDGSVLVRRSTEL
The experiment in a line: Inhibition of COX-1 in C57BL/6 mouse brain homogenate. Type of data set: tissue-based. The essentials: as §5

For data set [18], the system named is Spleen. The experiment in a line: Prodrug activation in C57BL/6 mouse spleen assessed as formation of arachidonoyl-4-aminoantipyrin at 600 mg/kg, po administered daily measured after 48 hrs. Also on record: dose 600 mg/kg, route oral. The data set is classed as organism-based. Conditions: in vivo. An outline of the steps: (§6)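 Dipyrone was given in the drinking water, and mice were killed on day 2 (48 h) or day 5 (120 h) under isoflurane. Tissue was extracted with diisopropyl ether/ethyl acetate 1:3, dried and taken up in acetonitrile/water 9:1. The amides were measured by LC-MS/MS on a C18 column. Semi-quantification used external calibration with 10, 100 and 1000 pg standards.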

For data set [19], the system named is Brain. The experiment in a line: Prodrug activation in FAAH wild type C57BL/6 mouse brain assessed as formation of arachidonoyl-4-aminoantipyrin at 600 mg/kg, po administered daily measured after 48 hrs. Type of data set: organism-based. The conditions noted are these: in vivo. Set-up: dose 600 mg/kg, route oral. The essentials:
as §6

The subject of data set [20] is Spleen. The experiment in a line: Prodrug activation in C57BL/6 mouse spleen assessed as formation of arachidonoyl-4-methylaminoantipyrin at 600 mg/kg, po administered daily measured after 120 hrs. Type of data set: organism-based. Set-up: dose 600 mg/kg, route oral. The conditions noted are these: in vivo. An outline of the steps: as §6
Data set [21] can be described thus: Prodrug activation in C57BL/6 mouse CSF assessed as formation of arachidonoyl-4-methylaminoantipyrin at 600 mg/kg, po administered daily measured after 120 hrs. Type of data set: organism-based, Cerebrospinal fluid. Set-up: dose 600 mg/kg, route oral. Conditions: in vivo. The essentials:
as §6

Data set [22] has as its system Brain. In words: Prodrug activation in FAAH wild type C57BL/6 mouse brain assessed as formation of arachidonoyl-4-aminoantipyrin at 600 mg/kg, po administered daily measured after 120 hrs. The data set is classed as organism-based. Also on record: dose 600 mg/kg, route oral. Conditions: in vivo. An outline of the steps:
as §6

Data set [23] concerns Spleen. In words: Prodrug activation in C57BL/6 mouse spleen assessed as formation of arachidonoyl-4-aminoantipyrin at 600 mg/kg, po administered daily measured after 120 hrs. The data set is classed as organism-based. Also on record: dose 600 mg/kg, route oral. Conditions: in vivo. An outline of the steps:
as §6

Data set [24] in a line: Prodrug activation in C57BL/6 mouse CSF assessed as formation of arachidonoyl-4-aminoantipyrin at 600 mg/kg, po administered daily measured after 120 hrs. Type of data set: organism-based, Cerebrospinal fluid. Set-up: dose 600 mg/kg, route oral. Conditions: in vivo. The essentials:
as §6

Data set [25] in a line: Prodrug activation in C57BL/6 mouse CSF assessed as formation of arachidonoyl-4-methylaminoantipyrin at 600 mg/kg, po administered daily measured after 48 hrs. The data set is classed as organism-based, Cerebrospinal fluid. Set-up: dose 600 mg/kg, route oral. Conditions: in vivo. An outline of the steps: as §6
Data set [26] deals with Spleen. In words: Prodrug activation in C57BL/6 mouse spleen assessed as formation of arachidonoyl-4-methylaminoantipyrin at 600 mg/kg, po administered daily measured after 48 hrs. Type of data set: organism-based. Also on record: dose 600 mg/kg, route oral. The conditions noted are these: in vivo. The essentials: as §6
The test system of data set [27] is Brain. The experiment in a line: Prodrug activation in FAAH wild type C57BL/6 mouse brain assessed as formation of arachidonoyl-4-methylaminoantipyrin at 600 mg/kg, po administered daily measured after 120 hrs. The data set is classed as organism-based. Also on record: dose 600 mg/kg, route oral. Conditions: in vivo. An outline of the steps:
as §6

In data set [28] the test system is Brain. In words: Prodrug activation in FAAH wild type C57BL/6 mouse brain assessed as formation of arachidonoyl-4-methylaminoantipyrin at 600 mg/kg, po administered daily measured after 48 hrs. The data set is classed as organism-based. Set-up: dose 600 mg/kg, route oral. Conditions: in vivo. An outline of the steps: as §6
Data set [29] is described as follows: Prodrug activation in C57BL/6 mouse CSF assessed as formation of arachidonoyl-4-aminoantipyrin at 600 mg/kg, po administered daily measured after 48 hrs. Type of data set: organism-based, Cerebrospinal fluid. Also on record: dose 600 mg/kg, route oral. The conditions noted are these: in vivo. The essentials:
as §6

Cannabinoid receptor 1, sequence (P21554 whole entry): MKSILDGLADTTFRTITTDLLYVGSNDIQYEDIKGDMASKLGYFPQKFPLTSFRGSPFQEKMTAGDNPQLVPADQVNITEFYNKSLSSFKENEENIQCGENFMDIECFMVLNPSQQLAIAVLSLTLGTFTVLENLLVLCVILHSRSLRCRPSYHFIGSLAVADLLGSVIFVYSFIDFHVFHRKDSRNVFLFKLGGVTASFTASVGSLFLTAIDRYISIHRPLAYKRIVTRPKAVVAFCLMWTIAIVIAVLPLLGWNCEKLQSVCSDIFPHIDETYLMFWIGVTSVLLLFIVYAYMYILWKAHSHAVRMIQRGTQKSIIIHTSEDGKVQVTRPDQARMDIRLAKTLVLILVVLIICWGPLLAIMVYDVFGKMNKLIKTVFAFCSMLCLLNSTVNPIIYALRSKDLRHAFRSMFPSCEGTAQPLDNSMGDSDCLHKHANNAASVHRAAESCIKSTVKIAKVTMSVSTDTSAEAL

In the case of `CCCCC/C=C\C/C=C\C/C=C\C/C=C\CCCC(=O)Nc1c(C)n(C)n(-c2ccccc2)c1=O`, the inhibition entry in [1] and in data set [2] was “inactive” each time. In addition, the Ki in data set [3] came out at 2.9 µM; in [4], 5.4 µM.

For the compound `CCCCC/C=C\C/C=C\C/C=C\C/C=C\CCCC(=O)Nc1ccc(O)cc1`, in data set [5], the EC50 worked out at 0.026 µM.

In the case of `CCCCC/C=C\C/C=C\C/C=C\C/C=C\CCCC(=O)N(C)c1c(C)n(C)n(-c2ccccc2)c1=O`, the inhibition in data set [6] is 30%; in data set [9] it was “Dose-dependent effect”; in data set [12], “Dose-dependent effect”. For the same compound, the inhibition result in data set [7] is “Active”. The Ratio IC50 in data set [8] is > 200. In addition, the IC50 worked out at 13.2 µM in [10]; 0.058 µM in [11]; 5.2 µM in data set [13]; 0.107 µM in data set [14]; 0.355 µM in [15]. The Ki in [3] worked out at 7.8 µM; in data set [4], 3 µM.

For the compound `Cc1c(N)c(=O)n(-c2ccccc2)n1C` [AMPYRONE], the IC50 in data set [16] and in data set [17] was 1000 µM throughout.

Regarding `Cc1c(N(C)CS(=O)(=O)[O-])c(=O)n(-c2ccccc2)n1C.[Na+]` [DIPYRONE SODIUM], the Drug metabolism entry in data set [18], in [19], in data set [20], in data set [21], in [22] and in data set [23] was “Active” each time. The Drug metabolism result in data set [24], in data set [25], in data set [26], in data set [27], in data set [28] and in data set [29] was “Active” each time.
